FN deposit inh = fibronectin deposition inhibition; 350,000 tested, 0.086% active; AID 743247; inhibition, % at 12.6 µM; AH1F fibroblasts, Alexa488-fibronectin deposition fluorescence, overnight;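 active = mean inhibition across replicates of 30% or more, regardless of how many single replicates reach that level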
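Schedule: 1 h cell adhesion before compound, then overnight fibronectin incubation; test system: AH1F fibroblast monolayer depositing Alexa488-labelled fibronectin into matrix; quantity: 10000 AH1F cells per well; probe or stimulus: fluorescent fibronectin at 24 nM final; signal: fluorescence, ex 485 nm, em 525 nm; evaluation: percent inhibition as loss of matrix-bound fibronectin fluorescence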
ERAP1 HTS inh = blocks human ERAP1 aminopeptidase activity | recombinant ERAP1, Leu-AMC fluorescence, 60 min | Q9NZ08 | inhibition, % at 10.7 µM | 340,000 tested, 0.15% active | AID 652197;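 active = mean replicate inhibition of at least 30%, or all replicates individually reaching that 30% level; inactive = mean below 30% and not every replicate reaching it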
Target sequence (Q9NZ08 whole entry, looked up): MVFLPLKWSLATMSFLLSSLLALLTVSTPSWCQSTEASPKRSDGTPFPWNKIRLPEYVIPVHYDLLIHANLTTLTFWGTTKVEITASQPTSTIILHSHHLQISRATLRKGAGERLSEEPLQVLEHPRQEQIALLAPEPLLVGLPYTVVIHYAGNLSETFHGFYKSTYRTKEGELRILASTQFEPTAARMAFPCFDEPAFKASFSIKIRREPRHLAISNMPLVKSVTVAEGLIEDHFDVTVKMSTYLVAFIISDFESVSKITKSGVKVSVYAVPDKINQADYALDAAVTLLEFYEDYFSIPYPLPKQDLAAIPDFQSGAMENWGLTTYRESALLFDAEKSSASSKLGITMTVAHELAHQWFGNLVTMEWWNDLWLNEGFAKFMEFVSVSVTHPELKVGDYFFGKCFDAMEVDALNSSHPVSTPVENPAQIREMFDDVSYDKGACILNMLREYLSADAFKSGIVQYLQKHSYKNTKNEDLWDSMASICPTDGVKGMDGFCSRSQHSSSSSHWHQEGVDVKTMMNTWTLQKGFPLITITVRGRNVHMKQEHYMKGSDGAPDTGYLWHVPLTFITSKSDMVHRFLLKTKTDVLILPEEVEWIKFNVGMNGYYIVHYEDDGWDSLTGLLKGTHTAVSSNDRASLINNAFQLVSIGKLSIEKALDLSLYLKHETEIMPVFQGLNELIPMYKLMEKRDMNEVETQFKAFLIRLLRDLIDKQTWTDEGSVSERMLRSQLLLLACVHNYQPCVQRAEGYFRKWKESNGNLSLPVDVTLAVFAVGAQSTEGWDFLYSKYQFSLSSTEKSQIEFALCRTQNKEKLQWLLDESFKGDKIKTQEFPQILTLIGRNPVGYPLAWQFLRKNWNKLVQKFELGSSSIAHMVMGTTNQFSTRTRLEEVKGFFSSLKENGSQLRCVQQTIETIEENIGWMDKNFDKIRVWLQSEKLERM
PGC1a acetyl inh = PGC1a acetylation modulation, inhibitor mode; inhibition, % at 15.6 µM; U2OS PGC1a acetylation, AlphaScreen anti-acetyl-lysine; with virally co-expressed GCN5 acetyltransferase; AID 651687; 350,000 tested, 0.17% active;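 active = every replicate shows inhibition of at least 40%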
SIRT5 block = blocks human SIRT5 desuccinylation of peptide. inhibition, % at 15 µM. 330,000 tested, 1.1% active. Purified SirT5, succinyl-peptide AMC, trypsin-coupled fluorescence. Q9NXA8. AID 652115; in the data active = inhibition above about 15%
FGF22 binding = shifts melting point of recombinant human FGF22; recombinant FGF22 thermal shift, SYPRO orange fluorescence; percent of sucrose octasulfate shift, DMSO zero; activity (Tm shift, normalised), % at 9.99 µM; 340,000 tested, 1.5% active;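 active = mean Tm shift, scaled 0 neutral to 100 positive control, at about 1.3% or above, every replicate too, limit read from the data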
Of the large screens only hits and unclear results are named; the others gave an inactive call; ! = not active in a repeat. An excerpt weighted towards active compounds, which were near 2.2% of everything screened.

COCCOC(=O)C1=C(C)NC(=S)NC1c1cccs1 (stereo not given)	FGF22 binding 43
CC(C)NC(=O)N(C)C[C@H]1Oc2ncc(C#CCc3ccccc3)cc2C(=O)N([C@@H](C)CO)C[C@@H]1C	SIRT5 block 16
COc1ccc(S(=O)(=O)NCCC(=O)NCc2ccc(F)cc2)cc1	PGC1a acetyl inh 80 (no result: ERAP1 HTS inh, SIRT5 block, FGF22 binding)
CCN(c1ccccc1)S(=O)(=O)c1ccc(OC)c(NC(=O)CNCCc2ccccc2)c1	none
Cc1ccc(-c2ccc([C@H]3[C@H](CO)N4CCCCN(S(=O)(=O)c5cccc(C)c5)C[C@@H]34)cc2)cc1	none (no result: FN deposit inh)
CN/S(=N/S(=O)(=O)c1ccccc1)c1ccc(C)cc1 (stereo not given)	none (no result: FN deposit inh, ERAP1 HTS inh, SIRT5 block, FGF22 binding)
CNC(=O)C[C@H]1CC[C@H]2[C@@H](COc3ccc(NC(=O)c4ccccc4OC)cc3C(=O)N2C)O1	none
C[C@H](CO)N1C[C@H](C)[C@@H](CN(C)Cc2ccccc2)Oc2c(cccc2N(C)C)C1=O	none (no result: FN deposit inh)
Cc1nc2ccccc2n1CC(O)COc1ccc(Br)cc1 (stereo not given)	FGF22 binding 44 (no result: PGC1a acetyl inh)
C[C@@H]1CN([C@@H](C)CO)C(=O)c2cc(-c3ccccc3F)cnc2O[C@H]1CN(C)C(=O)c1cnccn1	none
O=C(CN1CCCCC1)Nc1ccc(S(=O)(=O)c2ccc(NC(=O)CN3CCCCC3)cc2)cc1	FGF22 binding 44 (no result: SIRT5 block)
COc1ccccc1NC(=O)N1C[C@H]2[C@@H](c3ccccc31)[C@H](CO)N2Cc1ccccc1F	none (no result: FN deposit inh)
CCOC(=O)C1CCCN(CC(=O)NC2=Nc3ccccc3N=C(C)C2c2ccccc2)C1 (stereo not given)	none (no result: ERAP1 HTS inh, SIRT5 block, FGF22 binding)
CN(C)C(=O)C[C@H]1C[C@H]2c3cc(NC(=O)C4CCC4)ccc3O[C@H]2[C@H](CO)O1	none
CC1CCCC(NC(=O)COC(=O)c2ccccc2[N+](=O)[O-])C1C (stereo not given)	FGF22 binding 44
C[C@@H]1CN([C@H](C)CO)C(=O)c2cc(NS(=O)(=O)c3ccc(Cl)cc3)ccc2O[C@@H](C)CCCCO[C@@H]1CN(C)Cc1ccc(C(F)(F)F)cc1	SIRT5 block 17
COc1ccc(NC(=O)Cc2c(O)c3ccccc3[nH]c2=O)cc1	none (no result: FN deposit inh, ERAP1 HTS inh, SIRT5 block, FGF22 binding)
C[C@H](NC(=O)C[C@H]1CC[C@@H](NC(=O)Nc2ccc3c(c2)OCO3)[C@H](CO)O1)c1ccccc1	none
O=[N+]([O-])c1ccc2c(c1)nc1n2CCCCC1	SIRT5 block 16.6
C[C@@H]1CN([C@H](C)CO)C(=O)c2cc(NC(=O)c3ccncc3)ccc2O[C@@H]1CN(C)CC1CCCCC1	none
Cc1c(O)ccc2cc(S(=O)(=O)c3ccccc3)c(=O)oc12	ERAP1 HTS inh 132.0 (no result: PGC1a acetyl inh)
Cc1ccccc1S(=O)(=O)N1CCCCN2[C@H](CO)[C@H](c3ccc(-c4cccc(F)c4)cc3)[C@H]2C1	none (no result: FN deposit inh)
Cc1ccc(C2=NN(C(=O)c3ccco3)C(O)(C(F)(F)F)C2)cc1 (stereo not given)	FGF22 binding 44
O=C1C(SCCO)=C(SCCO)C(=O)c2ccccc21	FN deposit inh 42.9
O=C(Nc1nnc(-c2cccs2)o1)c1ccc(S(=O)(=O)N2CCOCC2)cc1	FGF22 binding 44.4 (no result: PGC1a acetyl inh)
C[n+]1cc2c3c(ccc2c2ccc4cc5c(cc4c21)OCO5)OCO3	FN deposit inh 52 (no result: PGC1a acetyl inh)
O=C(Nc1ccc(F)cc1)c1ccc(C(=O)N2CCOCC2)cc1	none
Cc1ccc(S(=O)(=O)c2cc3ccccc3oc2=O)cc1	none (no result: ERAP1 HTS inh, SIRT5 block, FGF22 binding)
CO[C@H]1CN(C)C(=O)c2ccc(NC(=O)c3cnccn3)cc2OC[C@@H](C)N(CC2CC2)C[C@H]1C	none (no result: FN deposit inh)
C[C@@H]1CN([C@H](C)CO)C(=O)c2cc(NS(=O)(=O)c3ccc(F)cc3)ccc2O[C@@H](C)CCCCO[C@H]1CN(C)S(=O)(=O)c1ccccc1	none (no result: SIRT5 block)
COCCCn1c(C)cc(C(=O)COC(=O)CCc2nc3ccccc3c(=O)[nH]2)c1C	none (no result: PGC1a acetyl inh)
O=C(C[C@H]1C[C@@H]2c3cc(NS(=O)(=O)c4ccc(F)cc4)ccc3O[C@@H]2[C@@H](CO)O1)N1CCc2ccccc2C1	PGC1a acetyl inh 50
C[C@H](CO)N1C[C@H](C)[C@H](CN(C)Cc2ccncc2)Oc2ncc(C#CCN(C)C)cc2C1=O	SIRT5 block 40.8!
C[C@H](CO)N1C[C@H](C)[C@H](CN(C)Cc2cccc(C(F)(F)F)c2)Oc2ncc(-c3ccc(F)cc3)cc2C1=O	SIRT5 block 18.0
CCOC(=O)[C@]12CCCC=C1N(CCC1=CCCCC1)C(=O)[C@H](CC(=O)NCCc1ccccc1OC)C2	none (no result: PGC1a acetyl inh)
CCOc1c(Br)cc(Br)cc1/C=C1\SC(N)=NC1=O	SIRT5 block 15 (no result: PGC1a acetyl inh)
COCC(=O)N(C)C[C@H]1Oc2ncc(C#Cc3ccc(F)cc3)cc2C(=O)N([C@H](C)CO)C[C@@H]1C	none
C[C@H](CO)N1C[C@H](C)[C@H](CN(C)C(=O)Cc2ccccc2)Oc2ncc(C3=CCCCC3)cc2C1=O	SIRT5 block 21.1 (no result: FN deposit inh)
O=c1[nH][nH]c(-c2ccccc2)c1C=Nc1ccc(F)cc1F	FGF22 binding 43.9 (no result: PGC1a acetyl inh)
O=C(NC1CCC1)[C@H]1N[C@H]2c3ccc(-c4cccc(F)c4)c(=O)n3C[C@H]2[C@@H]1CO	none (no result: FN deposit inh, PGC1a acetyl inh, FGF22 binding)
C[C@@H]1CCCCO[C@@H](CN(C)C(=O)C2CCCCC2)[C@H](C)CN([C@@H](C)CO)C(=O)c2cc(NS(=O)(=O)c3ccc(F)cc3)ccc2O1	none
C/C(=N\N1CCN(C)CC1)c1ccc(Cl)c(Cl)c1	none
COc1ccccc1NC(=O)N(C)C[C@H]1Oc2ncc(C#CC(C)C)cc2C(=O)N([C@@H](C)CO)C[C@@H]1C	SIRT5 block 16
O=C(C1CCOCC1)N1C[C@@H]2[C@H](c3ccccc31)[C@H](CO)N2Cc1ccccc1F	SIRT5 block 15 (no result: FN deposit inh)
COc1ccc(N=Cc2c(C)[nH][nH]c2=O)cc1	FGF22 binding 43 (no result: PGC1a acetyl inh)
COc1cccc(N(CC(=O)NCC2CCCO2)C(=O)CNS(=O)(=O)c2ccccc2)c1 (stereo not given)	FGF22 binding 43.6
COc1ccc(N=C2NN=C(c3c(C)[nH]c4ccccc34)CS2)cc1	FGF22 binding 43.4 (no result: PGC1a acetyl inh)
CCc1nnc(NC(=O)c2oc3ccccc3c2COC(C)C)s1	FGF22 binding 43 (no result: SIRT5 block)
O=c1[nH]c(=O)c2cc([N+](=O)[O-])cc([N+](=O)[O-])c2[nH]1	FGF22 binding 43 (no result: FN deposit inh, PGC1a acetyl inh, SIRT5 block)
C[C@H]1CN([C@@H](C)CO)C(=O)c2c(c3ccccc3n2C)-c2ccccc2CO[C@@H]1CN(C)Cc1ccc(F)cc1	none (no result: PGC1a acetyl inh, SIRT5 block, FGF22 binding)
C[C@H]1CN([C@@H](C)CO)C(=O)Cc2cc(NC(=O)CCC(F)(F)F)ccc2O[C@H]1CN(C)Cc1ccccc1	none (no result: FN deposit inh, PGC1a acetyl inh)
NC(=O)CCS(=O)(=O)CCN1CCCCC1	none (no result: FN deposit inh, ERAP1 HTS inh, SIRT5 block, FGF22 binding)
C[C@@H]1CN([C@H](C)CO)C(=O)c2cccc(N(C)C)c2O[C@H]1CN(C)S(=O)(=O)c1ccc(F)cc1	none (no result: FN deposit inh)
O=C(O)CCCC(=O)Nc1ccccc1C(=O)N1CCOCC1	SIRT5 block 28
CO[C@H]1CN(C)C(=O)c2ccc(NC(C)=O)cc2OC[C@H](C)N(Cc2nccs2)C[C@@H]1C	SIRT5 block 18
Cc1ccc(S(=O)(=O)N(C)C[C@@H]2Oc3ccc(NC(=O)Nc4ccc5c(c4)OCO5)cc3C(=O)N([C@H](C)CO)C[C@@H]2C)cc1	none (no result: FN deposit inh)
COc1ccc(NC(=O)CC2C(=O)N(Cc3cccs3)C(=S)N2C(C)C)cc1 (stereo not given)	SIRT5 block 31.2 (no result: ERAP1 HTS inh)
CN(C)CC(=O)N1CC(=O)N2[C@@H](CO)[C@H](c3ccc(/C=C/c4ccccc4)cc3)[C@@H]2C1	none (no result: FN deposit inh, FGF22 binding)

Compound activity (PubChem BioAssay)
